21 compounds from ChEMBL document CHEMBL1124254, “Pumiliotoxin alkaloids: relationship of cardiotonic activity to sodium channel activity and phosphatidylinositol turnover” (1988) can be followed below.

Assay type in all cases: functional
For assay [1], the species on record is Cavia porcellus. Briefly: Cardiotonic activity was measured in guinea pig atria at 54 uM concentration; Ranking. In short, it runs like this:
(§1)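 Isolated atria suspended at 37 °C in Tyrode's solution aerated with O2-CO2 (95:5). After at least 1 h equilibration, cumulative dose-response curves for rate and force of spontaneous contractions were built by serial additions of alkaloid in methanol, at least 10 min apart. Effects given at 54 μM; values are averages of two to six experiments.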

The species entered for assay [2] is Cavia porcellus. Briefly: Phosphoinositide breakdown in guinea pig brain synaptoneurosomes. Set-up: concentration or dose not given beside the values. In outline: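 Guinea pig cerebral cortex synaptoneurosomes (~1 mg protein per tube) were labelled 60 min at 37 °C with 1 μM [3H]inositol in Krebs-Henseleit buffer (pH 7.4). LiCl was added, and agents were added 10 min later for 90 min at 37 °C under O2-CO2. [3H]inositol 1-phosphate was isolated by anion exchange and counted. Results are percent of control, means ± SEM (n = 3) or single values at 10 μM.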

For assay [3], the species on record is Cavia porcellus. Briefly: Specific sodium influx was measured in guinea pig brain synaptoneurosomes at 100 uM concentration (10s of incubation).
The species named for a further assay is Mus musculus. Briefly: Phosphoinositide (PI) breakdown was measured in mouse atria at 10 uM. In outline: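 Male mouse (20-25 g) right and left atria were prelabelled for 60 min at 37 °C in Krebs-Henseleit buffer (pH 7.4) with 1 μM [3H]inositol. LiCl (10 mM final) was added, and agents were added 15 min later at 10 μM for 30 min at 37 °C. [3H]inositol phosphates in the TCA extract were separated by anion exchange. Results are percent of control, two to four determinations ± SEM.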

The species entered for assay [4] is Cavia porcellus. Briefly: Cardiotonic activity was measured in guinea pig atria at 54 uM concentration; Ranking -. In outline:
as §1

The species named for assay [5] is Cavia porcellus. Briefly: Cardiotonic activity was measured in guinea pig atria at 18 uM concentration; Ranking. In short, it runs like this: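 Isolated spontaneously beating atria held at 37 °C in Tyrode's solution gassed with 95:5 O2-CO2, equilibrated at least 1 h. Alkaloid was added serially in methanol, at least 10 min apart, to build cumulative dose-response curves. Rate and force of spontaneous contractions were recorded. Values are averages of two to six experiments.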

`CC(O)CC[C@@H](C)/C=C1\CN2CCC[C@H]2[C@@](C)(O)C1` (stereo not given in full): the figures for the Activity entry in the assay listed under Cavia porcellus [1] and in the assay listed under Cavia porcellus [2] were “Ranking” and 129%, respectively.
On to `C/C(=C\C[C@@H](C)/C=C1\CN2CCC[C@H]2[C@@](C)(O)C1)[C@@H](O)[C@@H](C)O`, for which the figures for the Activity in the assay filed under Cavia porcellus [2], in the assay filed under Cavia porcellus [3] and in the assay filed under Mus musculus were 280%, 3.05 nM (mg of protein)-1 and 150%, respectively.
As to `C=CCCCC/C=C1\CN2CCC[C@H]2[C@@](C)(O)C1`, the Activity result is “Ranking -” in the assay listed under Cavia porcellus [4] and 112% in the assay listed under Cavia porcellus [2].
`C/C(=C\C[C@@H](C)/C=C1\CN2CCC[C@H]2[C@@](C)(O)C1)[C@H](O)[C@H](C)O`: the Activity result in the assay listed under Cavia porcellus [1] is “Ranking”; in the assay listed under Cavia porcellus [2], 129%.
Turning to `CCC(OC)/C(C)=C/C[C@@H](C)/C=C1\CN2CCC[C@H]2[C@@](C)(O)C1` (stereo not given in full), the Activity result in the assay filed under Cavia porcellus [4] is reported as “Ranking -”; in the assay listed under Cavia porcellus [2] it was 118%; in the assay filed under Cavia porcellus [3] it was 0.29 nM (mg of protein)-1; in the assay listed under Mus musculus it was 92%.
Regarding `C/C(=C\C[C@@H](C)/C=C1\CN2CCC[C@H]2[C@@](C)(O)C1)[C@@H](O)[C@H](C)O`, the Activity result in the assay listed under Cavia porcellus [1] is reported as “Ranking”.
Regarding `C[C@@H](/C=C1\CN2CCC[C@H]2[C@@](C)(O)C1)CCOCc1ccccc1`, the figures for the Activity result in the assay listed under Cavia porcellus [4] and in the assay listed under Cavia porcellus [2] were “Ranking -” and 102%, respectively.
Turning to `CCC[C@@H](C)/C=C1\CN2CCC[C@H]2[C@@](C)(O)[C@@H]1O`, the Activity entry in the assay filed under Cavia porcellus [1] was “Ranking”; in the assay listed under Cavia porcellus [2], 138%.
For `C/C(=C\C[C@@H](C)/C=C1\CN2CCC[C@H]2[C@@](C)(O)[C@H]1O)[C@@H](O)[C@@H](C)O` the same measures were “Ranking” and 176%.
On the same counts, the results for `C/C(=C\C[C@H](C)/C=C1\CN2CCC[C@H]2[C@@](C)(O)C1)[C@@H](O)[C@@H](C)O` are “Ranking” and 110%.
`CC[C@H](O)/C(C)=C/C[C@@H](C)/C=C1\CN2CCC[C@H]2[C@@](C)(O)C1`: the Activity entry in the assay filed under Cavia porcellus [1] is “Ranking”.
With `CC[C@H](O)/C(C)=C/C[C@@H](C)/C=C1\CN2CCC[C@H]2[C@@](C)(O)[C@@H]1O`, the Activity entry is “Ranking” in the assay listed under Cavia porcellus [5] and 275% in the assay filed under Cavia porcellus [2].
For the compound `CCCC[C@@H](C)/C=C1\CN2CCC[C@H]2[C@@](C)(O)C1`, the figures for the Activity entry in the assay listed under Cavia porcellus [4] and in the assay listed under Cavia porcellus [2] were “Ranking -” and 132%, respectively.
On the same counts, the results for `C[C@H](/C=C1\CN2CCC[C@H]2[C@@](C)(O)C1)CCO` are “Ranking -” and 115%.
For `CC[C@@H](O)/C(C)=C/C[C@@H](C)/C=C1\CN2CCC[C@H]2[C@@](C)(O)[C@@H]1O`, the Activity entry was “Ranking” in the assay listed under Cavia porcellus [1] and 137% in the assay listed under Cavia porcellus [2].
With `C[C@]1(O)C/C(=C/CCCCCCO)CN2CCC[C@H]21`, the values for the Activity entry in the assay listed under Cavia porcellus [4] and in the assay filed under Cavia porcellus [2] were “Ranking -” and 122%, respectively.
Regarding `CCC[C@H](C)/C=C1\CN2CCC[C@H]2[C@@](C)(O)[C@H]1O`, the Activity entry was “Ranking -” in the assay listed under Cavia porcellus [4] and 116% in the assay listed under Cavia porcellus [2].
As to `C/C(=C\C[C@@H](C)/C=C1\CN2CCC[C@H]2[C@@](C)(O)[C@@H]1O)[C@@H](O)[C@@H](C)O`, the Activity result in the assay listed under Cavia porcellus [5] is “Ranking”; in the assay listed under Cavia porcellus [2] it was 304%.
Regarding `CCC(=O)/C(C)=C/C[C@@H](C)/C=C1\CN2CCC[C@H]2[C@@](C)(O)C1`, the Activity result in the assay filed under Cavia porcellus [4] is recorded as “Ranking -”; in the assay filed under Cavia porcellus [2], 109%.
As for `CCC(O)/C(C)=C/C[C@@H](C)/C=C1\CN2CCC[C@H]2[C@@](C)(O)C1` (stereo not given in full), the Activity result in the assay filed under Cavia porcellus [1] is given as “Ranking”; in the assay filed under Cavia porcellus [2], 172%; in the assay filed under Cavia porcellus [3], 0.72 nM (mg of protein)-1; in the assay listed under Mus musculus, 114%.
On to `C[C@@H](/C=C1\CN2CCC[C@H]2[C@@](C)(O)C1)CCO`, for which the Activity entry in the assay filed under Cavia porcellus [4] is “Ranking -”; in the assay filed under Cavia porcellus [2], 110%.
